pKi: −log10 of the molar value. Read-outs that look alike come from different tables or passages of the source. Values belong to the compound of their own block, whether it stands above or below them.
Legend:
SP1–7 binding site [1] = conditions: rat spinal cord membranes preparation; cited from earlier work
SP1–7 binding site [2] = test: Dynamic PET imaging, blocking experiments; type: in vivo, Wistar rats
In short: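 Healthy male Wistar rats (200–320 g) under isoflurane (3% induction, 1–2.5% maintenance, in oxygen). A 5 min CT or 15 min MRI preceded the i.v. tail-vein tracer bolus and a 60 min dynamic PET scan. Blockers were SP1–7 (5% DMSO in saline), 185 nmol·kg–1 i.p. 15 min before, or the unlabeled tracer analogue (20% EtOH in saline), 3 μmol·kg–1 slow i.v. 3 or 20 min before. Read-out was manual brain/spinal cord ROI SUV ± SD.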

Caco-2 cell monolayer = conditions: cited from earlier work
SP1–7 binding site [3] = conditions: read-out: binding; rat ventral tegmental area; cited from earlier work
[4] = mouse plasma; cited from earlier work
[5] = self-blocking, i.v. 3 μmol·kg^–1, 3 min prior to tracer
[6] = blocker i.p. 185 nmol·kg^–1, 15 min prior to tracer

blocking of [^11C]1 brain uptake (SP1–7 binding site [2]; blocker i.v. 3 μmol·kg^–1, 20 min prior to tracer): did not block brain uptake
blocking of [^11C]1 spinal cord uptake (SP1–7 binding site [2]; self-blocking, 3 or 20 min prior to tracer injection): did not show any blocking
Compound: NC(=O)[C@H](Cc1ccccc1)NC(=O)OCc1ccccc1 [compound 1, (S)-Benzyl (1-Amino-1-oxo-3-phenylpropan-2-yl)carbamate]
pKi (SP1–7 binding site [1]): 8.28

blocking of [^11C]2 brain uptake (SP1–7 binding site [2]; [5]): did not show any blocking effect
blocking of [^11C]2 spinal cord uptake (SP1–7 binding site [2]; [5]): did not show any blocking effect
Compound: NC(=O)[C@@H](Cc1ccccc1)NC(=O)OCc1ccccc1 [compound 2, (R)-Benzyl (1-Amino-1-oxo-3-phenylpropan-2-yl)carbamate]

blocking of [^11C]1 brain uptake (SP1–7 binding site [2]; [6]): did not block brain uptake
blocking of [^11C]1 spinal cord uptake (SP1–7 binding site [2]; [6]): moderate blocking
Compound: H-Arg-Pro-Lys-Pro-Gln-Gln-Phe-OH (H-RPKPQQF-OH) [SP1–7]
permeability (Caco-2 cell monolayer): failed to display any measurable permeability
pKi (SP1–7 binding site [3]): 8.41
in vitro half-life [4]: 4.4 min
